Assay outcomes deposited in PubChem BioAssay by several laboratories.
Rad51 HR inh: blocks human Rad51 in homologous recombination. hRad51 DNA strand exchange, fluorescence dequenching. Q06609. inhibition, % at 10 µM. 200,000 tested, 0.085% active;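 active = inhibition above 40% at the single screening dose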;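 note: 0% = DMSO control wells and 100% = blanks with heterologous ssDNA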
Target sequence (Q06609 whole entry, looked up): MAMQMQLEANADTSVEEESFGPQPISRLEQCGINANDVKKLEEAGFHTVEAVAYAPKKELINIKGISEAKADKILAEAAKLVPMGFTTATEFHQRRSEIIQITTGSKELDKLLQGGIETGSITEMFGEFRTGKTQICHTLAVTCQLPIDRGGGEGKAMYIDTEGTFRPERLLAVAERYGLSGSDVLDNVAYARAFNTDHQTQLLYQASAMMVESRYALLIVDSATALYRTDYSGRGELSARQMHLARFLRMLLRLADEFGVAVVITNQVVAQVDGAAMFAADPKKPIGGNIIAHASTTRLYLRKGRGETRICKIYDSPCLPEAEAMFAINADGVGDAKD
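Assay system: Human Rad51 nucleoprotein filaments preassembled on unlabelled ssDNA | Reagent: Donor/quencher-labelled 47-bp dsDNA substrate | Doses: One concentration, 10 µM final | Times: 37 °C 15-min filament assembly, 30-min compound preincubation, 15-min exchange | Technique: Fluorescein emission 520 nm, excitation 485 nm | Benchmarks: Plate control and blank wells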
CHT allo act: allosteric activators of human choline transporter CHT | Q9GZV3 | CHT-expressing cells, membrane potential dye, choline EC20; active compounds read high; LV-AA mutant CHT in HEK293 cells | B-score at 10 µM | 310,000 tested, 0.49% active | AID 488977;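 active = initial fluorescence not abnormally high and integrated response B-score, plate-corrected, over 3 SD above library mean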
CHT inh: human CHT choline transport inhibition | CHT-expressing cells, membrane potential dye, choline response; active compounds read low | B-score at 10 µM | 310,000 tested, 0.86% active;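 active = B-score over 3 SD under the library average, and starting fluorescence ratio not unusually high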;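 note: choline stimulus applied at its EC90 after an EC20 pre-addition; B-score computed on integrated fluorescence ratio after choline addition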
Cl transport mod: KCC2 (human) Cl- transport modulation; Q9H2X9; 190,000 tested, 2.2% active; KCC2 cells, thallium flux FluoZin-2 fluorescence; AID 1456; B-score of Tl+ flux slope (higher = more flux/activation; lower = inhibition) at 10 µM;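 active = thallium flux slope and its plate-corrected score both differing from the plate sample mean at a set confidence after two filtering rounds, in either direction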;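 note: slope of fluorescence scaled to starting intensity during 10 to 20 s after thallium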
KCC2 sec1: KCC2 (human) modulation, secondary assay; shares compounds with Cl transport mod; HEK293-KCC2, thallium flux, FluoZin2 fluorescence; active compounds read high; normalised thallium flux (F/F0 slope) at 10 µM; 3,700 tested, 15% active; AID 1713;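 active = thallium flux slope above the same plate's solvent-only control mean plus 3 SD; inconclusive = the two replicate wells disagree; inactive = no significant difference from solvent-only control wells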
KCC2 bumet counter: thallium flux despite bumetanide block in KCC2 cells, secondary assay 3; shares compounds with Cl transport mod; AID 1714; 3,700 tested, 49% active; normalized thallium flux at 10 µM; HEK293-KCC2 + bumetanide/ouabain, thallium flux FluoZin2; active compounds read high;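 active = thallium entry rate above the same plate's blocked-transporter control wells by more than 3 SD; inconclusive = the two repeat wells disagree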;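 note: raw slope of fluorescence over initial fluorescence between 10 and 20 s after thallium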
KCC2 secondary2: confirmation of human KCC2 transport modulators; HEK293-KCC2, thallium flux FluoZin2 fluorescence; actives lie on both sides; F/F0 rise rate, 10–20 s post-thallium; shares compounds with Cl transport mod; normalized thallium flux at 10 µM; 3,700 tested, 23% active; AID 1715;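 active = thallium flux slope more than 3 SD above or below the plate's solvent-only control mean, mostly below; inconclusive = the two repeat wells disagreed; inactive = no significant shift from solvent-only controls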;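 note: raw slope with 0.1% DMSO as baseline and bumetanide as block control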
HEK293 Tl flux: acts in parental HEK cells, KCC2 counter-screen | 3,700 tested, 46% active | shares compounds with Cl transport mod | thallium flux rate (normalised fluorescence) at 10 µM | HEK293 parental cells, thallium flux FluoZin2, ouabain; baseline-ratio fluorescence slope, 10–20 s after thallium;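 active = thallium flux rate significantly above the same plate's solvent-only control wells, beyond their mean plus 3 SD; inconclusive = the two replicate wells gave conflicting results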
KCC2 retest ouab: modulates human KCC2 on retest with ouabain. raw Tl+ flux slope (below DMSO = inhibition, above = activation) at 10 µM. HEK293-KCC2, thallium flux FluoZin2 fluorescence; bidirectional: low = inhibitor, high = activator. shares compounds with Cl transport mod. 3,700 tested, 48% active. AID 1717;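 active = thallium flux slope beyond 3 SD from same-plate DMSO control mean in most replicates, usually higher, sometimes lower; inconclusive = repeat tests gave conflicting results; inactive = no significant difference from controls in most replicates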;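 note: slope of initial-normalized fluorescence between seconds 10 and 20 after thallium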
HEK293 Tl flux2: parental HEK flux effect, counter-screen 2; shares compounds with Cl transport mod; HEK293 parental, thallium flux FluoZin-2 fluorescence slope; thallium flux slope at 10 µM; 3,700 tested, 33% active;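 active = thallium flux slope above the same plate's solvent-control mean plus 3 SD in both duplicate wells; inconclusive = duplicate wells that disagreed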;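 note: run without ouabain in cells lacking the KCC2 cotransporter; slope of fluorescence scaled to its starting value between 10 and 20 s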
* marks the source's active call; other numbers are inactive results; i = inactive; ? = inconclusive; nt = no result given. The list is not random: actives were taken first. Their share in the collection is about 2.6%.

SMILES	Rad51 HR inh	CHT allo act	CHT inh	Cl transport mod	KCC2 sec1	KCC2 bumet counter	KCC2 secondary2	HEK293 Tl flux	KCC2 retest ouab	HEK293 Tl flux2
CCC(C)n1c(SCC(=O)NC(=O)c2cccn2C)nc2ccccc2c1=O (stereo not drawn)	-4	i	i	22*	0.016*	0.096*	0.037	0.037*	0.042*	0.017*
O=C(N/N=C/c1cc([N+](=O)[O-])ccc1O)c1cccc(NC(=O)c2cccc(Cl)c2)c1	nt	i	i	nt	nt	nt	nt	nt	nt	nt
Cc1c(CCOC(=O)C23CC4CC(CC(C4)C2)C3)sc[n+]1CC#N	-8	i	i	-0.34	nt	nt	nt	nt	nt	nt
COc1ccc(/C=C2\SC(=S)N(NS(=O)(=O)c3ccccc3)C2=O)c(OC)c1	nt	i	i	nt	nt	nt	nt	nt	nt	nt
Cc1cc(C)n(-c2cccc(Cl)c2C#N)n1	nt	i	i	-0.33	nt	nt	nt	nt	nt	nt
Cc1cc(C)nc(N2CCCC(C(=O)NC(C)CCc3ccco3)C2)n1 (stereo not drawn)	-5	i	i	nt	0.0075	0.005	0.033	0.0066	0.018	0.01
O=C(NCCOC(=O)c1c(F)cccc1Cl)c1c(F)cccc1Cl	nt	i	i	nt	nt	nt	nt	nt	nt	nt
S=c1[nH]nc(-c2ccc(Br)cc2)n1Cc1ccco1	-6	i	i	nt	0.0065	0.016*	0.029	0.015*	?	0.014*
CCOc1ccccc1CNS(=O)(=O)c1cnc[nH]1	nt	i	i	nt	nt	nt	nt	nt	nt	nt
C/C(N)=C(/C#N)C(=O)COC(=O)c1ccc(OCC2CCCO2)cc1 (stereo not drawn)	nt	i	i	nt	nt	nt	nt	nt	nt	nt
CCOC(=O)/C(=N\Nc1ccc(C(C)=O)cc1)c1csc(Nc2ccccc2)n1	-248	i	i	-1.3	nt	nt	nt	nt	nt	nt
CC1=NN(c2ccccc2)C(=O)C1(C)C	-6	i	i	-0.49	nt	nt	nt	nt	nt	nt
Cc1cccc(Cc2cnc(N3C(=N)SC(c4ccccc4)C3=O)s2)c1 (stereo not drawn)	18	i	i	1.4	nt	nt	nt	nt	nt	nt
COc1cc(OC)cc(-c2nc3ccccc3c(=O)n2OC(=O)c2ccccc2C)c1	nt	i	i	-0.43	nt	nt	nt	nt	nt	nt
CC1CCCCN1S(=O)(=O)c1ccc(C(=O)Nc2nnc(-c3ccccc3Cl)o2)cc1 (stereo not drawn)	nt	i	i	17*	0.014*	0.053*	0.034	?	0.042*	?
COc1cc(C(=O)NCC(=O)N/N=C/c2cccnc2)cc(OC)c1OC	nt	i	i	nt	nt	nt	nt	nt	nt	nt
COc1ccc(CCC(=O)OCC(=O)Nc2c(C)nn(-c3ccccc3)c2C)cc1	nt	i	i	nt	nt	nt	nt	nt	nt	nt
CCOC(=O)c1c(NS(C)(=O)=O)sc2c1CCC(C)C2 (stereo not drawn)	89*	i	i	23*	0.02*	0.059*	0.038	0.028*	0.052*	0.014*
CN(C)S(=O)(=O)c1cc(NC(=O)CSc2ncc(C(F)(F)F)cc2Cl)ccc1Cl	8	i	i	50*	0.0078	0.0047	?	0.0075	0.019	0.011
C=CCn1c(C)cc(C(=O)CSc2nnc(NCc3ccccc3)s2)c1C	nt	i	i	-2.7*	0.0067	0.0047	0.035	?	?	0.011
COc1ccc(-c2csc(NC(=S)NC(=O)c3ccco3)n2)cc1	2	i	i	nt	0.0071	0.016*	0.043*	0.024*	0.028*	0.023*
NC(=O)COC(=O)c1cc([N+](=O)[O-])ccc1NCCO	15	i	i	-0.68	nt	nt	nt	nt	nt	nt
O=C(Nc1ccccc1Cl)c1ccc2nc(N3CCOCC3)sc2c1	nt	i	i	nt	nt	nt	nt	nt	nt	nt
O=C(NCc1ccc2c(c1)OCO2)c1ccc2c(c1)N(Cc1c(F)cccc1Cl)C(=O)CS2	21	i	i	-0.46	nt	nt	nt	nt	nt	nt
CCOc1cc(/C=N/NC(=O)CN(CCc2ccccc2)S(=O)(=O)c2ccc(NC(C)=O)cc2)ccc1O	nt	i	i	-6.4*	0.0073	0.0051	0.036	0.0042	?	0.01
SMILES	Rad51 HR inh	CHT allo act	CHT inh	Cl transport mod	KCC2 sec1	KCC2 bumet counter	KCC2 secondary2	HEK293 Tl flux	KCC2 retest ouab	HEK293 Tl flux2
O=C1C2C3C=CC(C3)C2C(=O)N1CCN1CCN(Cc2ccc([N+](=O)[O-])cc2)CC1 (stereo not drawn)	-11	i	i	-2.8	nt	nt	nt	nt	nt	nt
O=C(c1ccc(Cl)cc1)c1cnc2ccccn12	-7	i	i	-3.4*	0.007	0.0046	0.03	0.008	0.018	0.01
CC1CCN(C(=O)CSc2ccc(-c3ccc(F)cc3)nn2)CC1	nt	i	i	-5.3*	0.0058	?	0.021*	0.0075	0.015*	0.0098
CCc1nc(Nc2ccccc2OC)c2oc3ccccc3c2n1	nt	i	i	nt	nt	nt	nt	nt	nt	nt
Cc1nc(N2CCOCC2)c2c3c(sc2n1)CCC3	0	i	i	14*	0.0099	0.017*	0.033	0.016*	0.032*	0.011*
Cc1cccc(C)c1NC(=O)CN1C(=O)N(C)Cc2ccccc21	nt	i	i	-0.16	nt	nt	nt	nt	nt	nt
Cc1ccccc1-n1c(=S)[nH]c2nc3c(cc2c1=O)CCCC3	8	i	i	25*	0.025*	0.069*	0.045*	0.046*	0.043*	0.035*
CC(C)Cn1c(-c2ccccc2F)n[nH]c1=S	nt	i	i	1.7	nt	nt	nt	nt	nt	nt
CCSc1nc2c(sc3ccccc32)c(=O)n1C(C)C	6	i	i	24*	0.038*	0.12*	0.042*	0.055*	0.054*	0.021*
Cc1ccc(Cl)cc1N1CCN(C(=O)c2cc3c(=O)n(C)c4ccccc4c3n2C)CC1	-2	i	i	-0.38	nt	nt	nt	nt	nt	nt
COc1ccc(CN2C3CCCC2CC(NC(=O)Nc2ccccc2)C3)cc1 (stereo not drawn)	-4	i	i	0.63	nt	nt	nt	nt	nt	nt
CS(=O)(=O)c1ccc2nc(NC(=O)CN3C(=O)C4CC=CCC4C3=O)sc2c1 (stereo not drawn)	-19	i	i	0.091	nt	nt	nt	nt	nt	nt
